The source made the active and inactive calls. The calls are words filed in the database; no cut-off is given here.
Columns and labels:
Mus musculus [1] = test: Induction of BMP2 expression in SAMP6 mouse bone marrow stroma at 30 mg/kg/day, po after 3 months by immunohistochemical analysis; type: functional, organism-based
In short: (§1)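 SAMP6 mice, 5 months old, male and female, n = 5 per group (3 male, 2 female). Dosed by gavage with compound suspended in 0.5% methylcellulose daily for 3 months; the vehicle group received methylcellulose only. Proximal third of the left femur fixed in 4% neutral paraformaldehyde for 24 h, decalcified in 10% EDTA at 4 °C for 4 weeks, then frozen-sectioned at 5 μm. Stained with rabbit polyclonal anti-BMP-2 and an alkaline phosphatase secondary. BMP-2-positive area was taken as a percentage of bone tissue area, averaged over five fields below the epiphyseal plate.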

Mus musculus [2] = test: Toxicity in SAMP6 mouse assessed as change in 24 hrs water consumption at 30 mg/kg/day, po after 3 months; type: organism-based; design: route oral; conditions: in vivo
In short: (§2)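 SAMP6 mice, n = 5 per group, dosed orally at 30 mg/kg/day in 0.5% methylcellulose for 3 months. Heart, liver, spleen, lung and kidney harvested, weighed and examined histologically. Organ/body weight indexes, body weight, and 24 h water and food intake (g/g body weight) compared with vehicle controls.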

Mus musculus [3] = test: Toxicity in SAMP6 mouse assessed as pathological changes in lung at 30 mg/kg/day, po after 3 months by histomorphology; type: organism-based; design: route oral; conditions: in vivo; in short: as §2
Mus musculus [4] = test: Toxicity in SAMP6 mouse assessed as pathological changes in liver at 30 mg/kg/day, po after 3 months by histomorphology; type: organism-based; design: route oral; conditions: in vivo; in short: as §2
Mus musculus [5] = test: Induction of bone formation in SAMP6 mouse right femora assessed as trabecular resorption surface percentage at 30 mg/kg/day, po measured after 3 months by bone histomorphometry; type: functional, Trabecula
In short: (§3)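 SAMP6 mice, 5 months old, n = 5 per group (3 male, 2 female), randomized by initial BMD. Given compound in 0.5% methylcellulose by gavage daily for 3 months. Proximal third of the right femur fixed in 4% paraformaldehyde, cut as undecalcified sections, and scored by image analysis for histomorphometry.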

Mus musculus [6] = test: Induction of BMP2 expression in SAMP6 mouse osteoblast at 10 mg/kg/day, po after 3 months by immunohistochemical analysis; type: functional, organism-based; in short: as §1
Mus musculus [7] = test: Toxicity in SAMP6 mouse assessed as increase in body weight at 30 mg/kg/day, po after 3 months; type: organism-based; design: route oral; conditions: in vivo; in short: as §2
Mus musculus [8] = test: Toxicity in SAMP6 mouse assessed as change in 24 hrs food consumption at 30 mg/kg/day, po after 3 months; type: organism-based; design: route oral; conditions: in vivo; in short: as §2
Mus musculus [9] = test: Induction of bone formation in SAMP6 mouse right femora assessed as average osteoid width at 30 mg/kg/day, po measured after 3 months by bone histomorphometry; type: functional; in short: as §3
[10] = Toxicity in po dosed Kunming mouse assessed as mortality treated for 3 days measured after 17 days; type: organism-based; conditions: in vivo
In short: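 Male and female Kunming mice (18-21 g), six per group (three males, three females), were dosed orally at 500 or 700 (mg/kg)/day for 3 days. They were closely watched for deaths over the 3 dosing days and the following 14 days (17 days in total).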

Mus musculus [11] = test: Induction of bone formation in SAMP6 mouse right femora assessed as trabecular formation surface percentage at 30 mg/kg/day, po measured after 3 months by bone histomorphometry; type: functional, Trabecula; in short: as §3
Mus musculus [12] = test: Induction of bone formation in SAMP6 mouse right femora assessed as trabecular bone volume percentage at 30 mg/kg/day, po measured after 3 months by bone histomorphometry; type: functional, Trabecula; in short: as §3
Mus musculus [13] = test: Induction of BMP2 expression in SAMP6 mouse cartilage cells at 30 mg/kg/day, po after 3 months by immunohistochemical analysis; type: functional, organism-based; in short: as §1
Mus musculus [14] = test: Induction of bone mineral density in SAMP6 mouse assessed as whole body BMD at 30 mg/kg/day, po measured after 2 months; type: functional, organism-based
In short: (§4)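 SAMP6 mice, 5 months old, n = 5 per group, given compound in 0.5% methylcellulose by gavage daily. Dual-energy X-ray absorptiometry under pentobarbital anaesthesia (50 mg/kg ip), animals prone, at 0, 4, 8 and 12 weeks of treatment. Regions of interest were whole body, spine and left hind leg.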

Mus musculus [15] = test: Toxicity in SAMP6 mouse assessed as pathological changes in spleen at 30 mg/kg/day, po after 3 months by histomorphology; type: organism-based; design: route oral; conditions: in vivo; in short: as §2
Mus musculus [16] = test: Induction of bone mineral density in SAMP6 mouse assessed as whole body BMD at 10 mg/kg/day, po measured after 1 month; type: functional, organism-based; conditions: 30 mg/kg, in the assay text read “30 mg/kg/day” for “10 mg/kg/day”; in short: as §4
Mus musculus [17] = test: Induction of bone mineral density in SAMP6 mouse assessed as left hind leg BMD at 30 mg/kg/day, po measured after 3 months; type: functional; in short: as §4
Mus musculus [18] = test: Induction of bone mineral density in SAMP6 mouse assessed as whole body BMD at 10 mg/kg/day, po measured after 2 months; type: functional, organism-based; conditions: 30 mg/kg, in the assay text read “30 mg/kg/day” for “10 mg/kg/day”; in short: as §4
Mus musculus [19] = test: Induction of BMP2 expression in SAMP6 mouse osteoblast at 30 mg/kg/day, po after 3 months by immunohistochemical analysis; type: functional, organism-based; in short: as §1
[20] = Induction of BMP2 expression in mouse calcarial MC3T3-E1 cells stably transfected with mouse BMP2 promotor-luciferase assessed as upregulation rate at 4 uM; type: functional, cell-based
In short: (§5)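 Reporter assay in murine calvarial MC3T3-E1 cells stably carrying the mouse BMP-2 promoter fused to firefly luciferase (pGL4BMP-2). Cells grown in DMEM with 10% heat-inactivated FBS at 37 °C and 5% CO2. Test compounds at 4.0 μM; lovastatin at 0.4 μM as positive control; 0.1% DMSO as negative control. Up-regulation rate = (RLU of test − RLU of negative control)/RLU of negative control × 100.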

Mus musculus [21] = test: Toxicity in SAMP6 mouse assessed as pathological changes in heart at 30 mg/kg/day, po after 3 months by histomorphology; type: organism-based; design: route oral; conditions: in vivo; in short: as §2
Mus musculus [22] = test: Induction of bone mineral density in SAMP6 mouse assessed as whole body BMD at 30 mg/kg/day, po measured after 3 months; type: functional; in short: as §4
Mus musculus [23] = test: Toxicity in SAMP6 mouse assessed as pathological changes in kidney at 30 mg/kg/day, po after 3 months by histomorphology; type: organism-based; design: route oral; conditions: in vivo; in short: as §2
Mus musculus [24] = test: Induction of bone mineral density in SAMP6 mouse assessed as spine BMD at 30 mg/kg/day, po measured after 3 months; type: functional; in short: as §4
Mus musculus [25] = test: Induction of bone mineral density in SAMP6 mouse assessed as spine BMD at 30 mg/kg/day, po measured last 2 months; type: functional, organism-based; in short: as §4
Mus musculus [26] = test: Induction of bone formation in SAMP6 mouse right femora assessed as average osteoid width at 10 mg/kg/day, po measured after 3 months by bone histomorphometry; type: functional; in short: as §3
Mus musculus [27] = test: Induction of bone formation in SAMP6 mouse right femora assessed as trabecular formation surface percentage at 10 mg/kg/day, po measured after 3 months by bone histomorphometry; type: functional, Trabecula; in short: as §3
Mus musculus [28] = test: Induction of bone formation in SAMP6 mouse right femora assessed as trabecular bone volume percentage at 10 mg/kg/day, po measured after 3 months by bone histomorphometry; type: functional, Trabecula; in short: as §3
Mus musculus [29] = test: Induction of bone mineral density in SAMP6 mouse assessed as spine BMD at 10 mg/kg/day, po measured last 2 months; type: functional, organism-based; in short: as §4
Mus musculus [30] = test: Induction of bone mineral density in SAMP6 mouse assessed as left hind leg BMD at 10 mg/kg/day, po measured after 3 months; type: functional; in short: as §4
[31] = Induction of BMP2 expression in mouse […] MC3T3-E1 cells stably transfected with mouse BMP2 promotor-luciferase assessed as upregulation rate at 0.4 uM; type: functional, cell-based; in short: as §5
Mus musculus [32] = test: Induction of bone formation in SAMP6 mouse right femora assessed as trabecular resorption surface percentage at 10 mg/kg/day, po measured after 3 months by bone histomorphometry; type: functional, Trabecula; in short: as §3
Mus musculus [33] = test: Induction of bone mineral density in SAMP6 mouse assessed as spine BMD at 10 mg/kg/day, po measured after 3 months; type: functional; in short: as §4
Mus musculus [34] = test: Induction of bone mineral density in SAMP6 mouse assessed as whole body BMD at 10 mg/kg/day, po measured after 3 months; type: functional; in short: as §4
Mus musculus [35] = test: Induction of bone mineral density in SAMP6 mouse assessed as whole body BMD at 30 mg/kg/day, po measured after 2 months

Structure (SMILES)	Activity (Mus musculus [1])	Activity (Mus musculus [2])	Activity (Mus musculus [3])	Activity (Mus musculus [4])	Activity (Mus musculus [5]) [%]	Activity (Mus musculus [6])	Activity (Mus musculus [7])	Activity (Mus musculus [8])	Activity (Mus musculus [9]) [µm]	LD50 at 408 h [10] [mg/kg]	Activity (Mus musculus [11]) [%]	Activity (Mus musculus [12]) [%]	Activity (Mus musculus [13])	Activity (Mus musculus [14])	Activity (Mus musculus [15])	Activity (Mus musculus [16])	Activity (Mus musculus [17]) [g/cm2]	Activity (Mus musculus [19])	Activity [20] [%]	Activity (Mus musculus [21])	further results
C[S+]([O-])CC(=O)c1cc2ccccc2s1 (configuration not stated)	Active	Non-toxic	Non-toxic	Non-toxic	6.45	Active	Non-toxic	Non-toxic	5.85	> 700	5.13	5.95	inactive	Active	Non-toxic	Active	0.05	Active	19.7	Non-toxic	Activity (Mus musculus [18]): Active; Activity (Mus musculus [22]): 0.072 g/cm2; Activity (Mus musculus [23]): Non-toxic; Activity (Mus musculus [24]): 0.09 g/cm2
CCOC(=O)c1cc2cc3c(cc2s1)OCO3	Active	Non-toxic	Non-toxic	Non-toxic	6.45	Active	Non-toxic	Non-toxic	5.76	> 500	5.55	7.1	inactive	Active	Non-toxic	Active	0.053	Active	64.2	Non-toxic	Activity (Mus musculus [18]): Active; Activity (Mus musculus [22]): 0.072 g/cm2; Activity (Mus musculus [23]): Non-toxic; Activity (Mus musculus [25]): Active; Activity (Mus musculus [24]): 0.091 g/cm2
CC[C@H](C)C(=O)O[C@H]1C[C@@H](C)C=C2C=C[C@H](C)[C@H](CC[C@@H]3C[C@@H](O)CC(=O)O3)[C@H]21 [LOVASTATIN]														Active							Activity (Mus musculus [26]): 6.59 µm; Activity (Mus musculus [27]): 6.22%; Activity (Mus musculus [28]): 7.44%; Activity (Mus musculus [29]): Active; Activity (Mus musculus [30]): 0.046 g/cm2; Activity [31]: 20.9%; Activity (Mus musculus [32]): 6.64%; Activity (Mus musculus [33]): 0.095 g/cm2; Activity (Mus musculus [34]): 0.07 g/cm2
COc1ccc(/C=C/C(=O)c2cc3ccccc3s2)cc1	Active	Non-toxic	Non-toxic	Non-toxic	6.29	Active	Non-toxic	Non-toxic	5.5	> 500	6.54	8.94	inactive		Non-toxic	Active	0.05	Active	27.3	Non-toxic	Activity (Mus musculus [35]): Active; Activity (Mus musculus [22]): 0.07 g/cm2; Activity (Mus musculus [23]): Non-toxic; Activity (Mus musculus [24]): 0.089 g/cm2

Source: ChEMBL document CHEMBL1156262, “Substituted benzothiophene or benzofuran derivatives as a novel class of bone morphogenetic protein-2 up-regulators: synthesis, structure-activity relationships, and preventive bone loss efficacies in senescence accelerated mice (SAMP6) and ovariectomized rats” (J Med Chem, 2010)
